pIC50: −log10 of the molar value.
Assays:
[1] = test system: MDA-MB-231; test: Cytotoxicity against human MDA-MB-231 cells after 72 hrs by MTT assay; format: functional, cell-based; details: MDA-MB-231, 72 h
Method in brief: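 Cells were grown in MEM with 10% FBS. About 4×10^3 cells per well were seeded and incubated 24 h at 37 °C in 5% CO2. Compounds were then added at set final concentrations for 72 h. MTT (final 5 µg/mL) was added for 4 h at 37 °C, and formazan was dissolved in DMSO and read at 492 nm against a 630 nm reference. Each line was tested three times; IC50 is mean ± SD.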

[2] = test system: A549; test: Cytotoxicity against human A549 cells after 72 hrs by MTT assay; format: functional, cell-based; details: A549, 72 h
[3] = test system: HT-29; test: cells; details: Homo sapiens, HT-29, 72 h
[4] = test system: MKN-45; test: cells; details: Homo sapiens, MKN-45, 72 h
[5] = test system: SMMC-7721; test: cells; details: Homo sapiens, SMMC-7721, 72 h
[6] = test system: NCI-H460; test: cells; details: Homo sapiens, NCI-H460, 72 h
[7] = cells; details: Homo sapiens, U-87 MG, 72 h

SMILES	pIC50 [3]	pIC50 [4]	pIC50 [5]	pIC50 [6]	pIC50 [7]	pIC50 [1]	pIC50 [2]
COc1cc2c(Oc3ccc(NC(=O)N/N=C/c4ccc(C(F)(F)F)cc4)cc3F)ccnc2cc1OCCCN1CCOCC1	5.96	6.11				5.96	6.10
COc1cc2c(Oc3ccc(NC(=O)N/N=C/c4ccccc4F)cc3F)ccnc2cc1OCCCN1CCCCC1	6.66	6.24				6.04	6.89
COc1cc2c(Oc3ccc(NC(=O)N/N=C/C(C)C)cc3F)ccnc2cc1OCCCN1CCCCC1	5.96	5.70				5.57	5.72
COc1cc2c(Oc3ccc(NC(=O)N/N=C/c4ccccc4)cc3F)ccnc2cc1OCCCN1CCCC1	6.36	6.11				6.02	6.38
COc1cc2c(Oc3ccc(NC(=O)N/N=C/c4ccco4)cc3F)ccnc2cc1OCCCN1CCCCC1	6.44	6.15				6.04	6.36
COc1cc2c(Oc3ccc(NC(=O)N/N=C/c4ccc(Cl)cc4)cc3F)ccnc2cc1OCCCN1CCCC1	6.74	6.21				5.89	6.39
COc1cc2c(Oc3ccc(NC(=O)N/N=C/c4ccc(OC(F)(F)F)cc4)cc3F)ccnc2cc1OCCCN1CCOCC1	5.85	5.92				5.74	6.06
COc1cc2c(Oc3ccc(NC(=O)N/N=C/c4ccc(F)c(F)c4)cc3F)ccnc2cc1OCCCN1CCCCC1	6.42	6.15				5.89	6.57
COc1cc2c(Oc3ccc(NC(=O)N/N=C/c4ccccc4)cc3F)ccnc2cc1OCCCN1CCC(C)CC1	6.62	6.29				6.03	6.52
COc1cc2c(Oc3ccc(NC(=O)N/N=C/c4ccc(F)cc4)cc3F)ccnc2cc1OCCCN1CCOCC1	7.02	6.25				5.80	6.70
COc1cc2c(Oc3ccc(NC(=O)N/N=C/c4ccccc4[N+](=O)[O-])cc3F)ccnc2cc1OCCCN1CCCCC1	6.82	6.32				6.26	6.72
COc1cccc(/C=N/NC(=O)Nc2ccc(Oc3ccnc4cc(OCCCN5CCCCC5)c(OC)cc34)c(F)c2)c1	6.48	6.14				5.92	6.47
COc1cc2c(Oc3ccc(NC(=O)N/N=C/c4ccc(Cl)cc4)cc3F)ccnc2cc1OCCCN1CCOCC1	6.80	6.19				5.92	6.48
COc1cc2c(Oc3ccc(NC(=O)N/N=C/c4ccc(F)cc4F)cc3F)ccnc2cc1OCCCN1CCCCC1	6.72	6.25	6.52	7.11	7.74	6.07	7.11
COc1cc2c(Oc3ccc(NC(=O)N/N=C/c4cccnc4)cc3F)ccnc2cc1OCCCN1CCCCC1	6.49	6.10				6.06	6.34
COc1cc2c(Oc3ccc(NC(=O)N/N=C/c4ccc(F)cc4)cc3F)ccnc2cc1OCCCN1CCCC1	6.66	6.23				5.89	6.57
COc1cc2c(Oc3ccc(NC(=O)N/N=C/c4ccccc4C#N)cc3F)ccnc2cc1OCCCN1CCCCC1	6.59	6.28				6.21	6.72
CC/C(=N\NC(=O)Nc1ccc(Oc2ccnc3cc(OCCCN4CCCCC4)c(OC)cc23)c(F)c1)c1ccccc1	6.48	6.03				5.96	6.54
COc1cc2c(Oc3ccc(NC(=O)N/N=C/c4ccc([N+](=O)[O-])cc4)cc3F)ccnc2cc1OCCCN1CCCCC1	6.43	6.05				5.85	6.09

More lines, in order of rising pIC50 [3], values ahead:

pIC50 [3]	pIC50 [4]	pIC50 [5]	pIC50 [6]	pIC50 [7]	SMILES	pIC50 [1]	pIC50 [2]
6.08	6.09				C=CCc1cccc(/C=N/NC(=O)CN2CCN(Cc3ccccc3)CC2)c1O [PAC-1]	5.34	
6.15	6.19				COc1cc2c(Oc3ccc(NC(=O)N/N=C/c4c(C)cc(C)cc4C)cc3F)ccnc2cc1OCCCN1CCCCC1	5.96	5.72
6.18	6.07				COc1cc2c(Oc3ccc(NC(=O)NNCc4ccc(F)cc4F)cc3F)ccnc2cc1OCCCN1CCC(C)CC1	5.89	6.46
6.23	6.07				COc1ccc(OC)c(/C=N/NC(=O)Nc2ccc(Oc3ccnc4cc(OCCCN5CCCCC5)c(OC)cc34)c(F)c2)c1	5.82	6.07
6.36	6.03				COc1cc2c(Oc3ccc(NC(=O)N/N=C/c4ccc[nH]4)cc3F)ccnc2cc1OCCCN1CCCCC1	6.00	6.27
6.40	6.06				COc1cc2c(Oc3ccc(NC(=S)N/N=C/c4ccco4)cc3F)ccnc2cc1OCCCN1CCCCC1	5.96	6.33
6.48	6.17				COc1cc2c(Oc3ccc(NC(=S)N/N=C/c4ccc(F)cc4F)cc3F)ccnc2cc1OCCCN1CCCCC1	6.02	6.72
6.49	6.12				COc1cc2c(Oc3ccc(NC(=O)N/N=C/c4cccc([N+](=O)[O-])c4)cc3F)ccnc2cc1OCCCN1CCCCC1	6.00	6.12
6.70	6.19				COc1cc2c(Oc3ccc(NC(=O)N/N=C(\C)c4ccccc4)cc3F)ccnc2cc1OCCCN1CCCCC1	6.02	6.80
6.70	6.17				COc1cc2c(Oc3ccc(NC(=O)N/N=C/c4ccccc4)cc3F)ccnc2cc1OCCCN1CCOCC1	5.68	6.46
6.74	6.31				COc1cc2c(Oc3ccc(NC(=O)N/N=C/c4ccccc4F)cc3F)ccnc2cc1OCCCN1CCC(C)CC1	6.06	6.66
6.74	6.24				COc1cc2c(Oc3ccc(NC(=O)N/N=C/c4ccccc4)cc3F)ccnc2cc1OCCCN1CCCCC1	6.00	6.80
6.80	6.23				COc1cc2c(Oc3ccc(NC(=O)N/N=C/c4ccccc4C(F)(F)F)cc3F)ccnc2cc1OCCCN1CCCCC1	6.14	6.89
6.85	6.21				COc1cc2c(Oc3ccc(NC(=O)N/N=C/c4ccc(Cl)cc4)cc3F)ccnc2cc1OCCCN1CCC(C)CC1	5.92	6.77
6.85	6.35				COc1cc2c(Oc3ccc(NC(=S)N/N=C/c4ccccc4[N+](=O)[O-])cc3F)ccnc2cc1OCCCN1CCCCC1	6.08	6.60
6.89	6.31	6.48	7.16		COc1cc2c(Oc3ccc(NC(=O)N/N=C/c4ccc(F)cc4)cc3F)ccnc2cc1OCCCN1CCCCC1	6.09	7.05
7.01	6.33	6.39	7.20	7.62	COc1cc2c(Oc3ccc(NC(=O)N/N=C/c4ccc(Cl)cc4)cc3F)ccnc2cc1OCCCN1CCCCC1	6.03	6.66
7.08	6.21				COc1cc2c(Oc3ccc(NC(=O)N/N=C/c4ccc(F)cc4)cc3F)ccnc2cc1OCCCN1CCC(C)CC1	6.03	6.96

Reference: ChEMBL document CHEMBL2417367 (Bioorg Med Chem, 2013)
